CRFR2-BP antag: antagonists of CRF-BP/CRF-R2 complex, primary screen, cell-based, HEK293, calcium dye fluorescence, uHTS. CRF-induced calcium fluorescence. inhibition, % at 11.8 µM. hit rate 0.59% among 350,000;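 active = inhibition of the ligand-induced calcium signal above about 50% at the single tested concentration, limit read from the data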
697 NFkB inh: inhibitors of PMA/ionomycin-induced NF-kB reporter, 697 cells, primary screen, B-cell NF-kB inhibitor project, cell-based, luminescence, uHTS | 697 B-cell NF-kB luciferase reporter, 16 h | inhibition, % at 4 µM | hit rate 0.33% among 330,000 | AID 435022, 2010; in the data active = inhibition above about 35%
UPR XBP1 act: activators of adaptive XBP1 UPR arm, primary screen, cell-based, CHO-XBP1 luciferase reporter, luminescence, uHTS; hit rate 0.33% among 330,000; AID 463104, 2010; IRE1-XBP1 UPR activation; percent of tunicamycin response, DMSO as zero; activation, % at 20 µM;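 active = versus positive control, 20 µM dose yields 30% or more activation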
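Material: CHO-XBP1 cells stably carrying IRE1-XBP1-driven luciferase reporter | Medium: F12 with 10% serum | Compound dosing: 20 µM single concentration, DMSO 1% | Incubation: Overnight seeding at 37 °C, 6 h compound treatment at 37 °C | Detection: Steady-Glo luminescence read | Read-out basis: % activation of reporter signal versus tunicamycin and DMSO controls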
Jurkat NFkB inh: inhibitors of induced NF-kB luciferase reporter, primary screen, TCR NF-kB activation inhibitor project, cell-based, luminescence, uHTS; Jurkat, PMA/ionomycin-induced NF-kB luciferase reporter; inhibition, % at 4 µM; hit rate 0.53% among 330,000; AID 435003, 2010; in the data active = inhibition above about 50%
CHOP UPR activ: activators of apoptotic CHOP UPR arm, primary screen, cell-based, CHO-CHOP luciferase reporter, luminescence, uHTS; UPR activation; percent of tunicamycin response over DMSO baseline; AID 449763, 2010; activation, % at 10 µM; hit rate 0.34% among 330,000;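 active = at 10 µM dose, activation of 40% or more, normalized to positive control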
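Test system: CHO CHOP reporter cells. Input: 500 CHO-CHOP cells per well. Medium: F12 with 10% FBS. Technique: luciferase luminescence. Measure: percent activation relative to tunicamycin control. Dosing: 10 µM compound, 0.5% DMSO. Timing: 16-18 h cell attachment, then 6 h compound exposure, 37 °C.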
697 NFkB conf: PMA/ionomycin-induced NF-kB reporter inhibitors, 697 retest, confirmation, B-cell NF-kB inhibitor project, cell-based, luminescence, single concentration; shares compounds with 697 NFkB inh; 697 B-cell NF-kB luciferase, 16 h; inhibition, % at 4 µM; hit rate 35% among 2,000; in the data active = inhibition mostly above about 28%, no sharp cut-off; inactive = mostly below about 22%
Large screens that a line does not name were inactive (follow-up assays come after a bar, where shown). Compounds with a hit are over-represented: about 1.8% of the library has one in this group of screens.

CC(CSc1nnnn1-c1ccccc1)Cn1c(N2CCCC2)nc2c1c(=O)[nH]c(=O)n2C (centres undefined)	none
O=C(Nc1ccccc1Cl)N1CCN(c2ccc3nnc(-c4ccc(F)cc4)n3n2)CC1	697 NFkB inh 36.3 | 697 NFkB conf inactive
COc1ccc(S(=O)(=O)NC2CC(=O)N(c3ccccc3)C2)cc1C (centres undefined)	none
Cc1ccc(C(=O)NC(=S)Nc2ccc(NC(=O)c3cccc(Cl)c3)cc2)cc1	none | 697 NFkB conf inactive
Cc1ccccc1Cn1cc(NC(=O)c2cc(-c3ccco3)on2)cn1	697 NFkB inh 37.7 | 697 NFkB conf inactive
CC(=O)c1ccc(Nc2cc(C)nc3ccccc23)cc1	none
CCOc1ccc(-c2noc(CCC(=O)NC)n2)cc1OCC	none
Cc1ccccc1Cn1cc(NC(=O)c2cc(-c3cccs3)on2)cn1	none
CCOc1ccc(-c2cc(CCCC(=O)NCc3ccc(C)cc3)no2)cc1	697 NFkB inh 48.3 | 697 NFkB conf 36.8
COc1ccc(CCNC(=O)c2cc(-c3ccco3)on2)cc1OC	697 NFkB inh 49.6 | 697 NFkB conf inactive
CCN(C(=O)COC(=O)c1ncc(Cl)c(Cl)c1Cl)c1c(N)n(Cc2ccccc2)c(=O)[nH]c1=O	none (no result: 697 NFkB inh, UPR XBP1 act, Jurkat NFkB inh, CHOP UPR activ)
O=C(NC1CCCCCC1)C(=S)N1CCOCC1	none
CCCC(=O)Nc1ccc(C(=O)COC(=O)c2cc(C)oc2C)cc1	none
CN(C)S(=O)(=O)c1ccc(C(=O)NNC(=O)C23CC4CC(CC(C4)C2)C3)cc1	none
COc1ccc(NCC(=O)Nc2c(C)cccc2C)cc1S(=O)(=O)N1CCOCC1	none (no result: 697 NFkB inh, UPR XBP1 act, Jurkat NFkB inh, CHOP UPR activ)
Cc1ccc2c(c1)COc1c3ccc(C(=O)NC(C)C)cc3nn1-2	none | 697 NFkB conf inactive
COc1ccc(C=C(C(C)=O)C(C)=O)cc1OC	697 NFkB inh 42.7 | 697 NFkB conf 30.3
Cc1cccc(C(=O)NNC(=O)c2c(-c3ccccc3Cl)noc2C)c1O	none
CN(C)C(=O)CCc1nc(-c2ccc(C(C)(C)C)cc2)no1	697 NFkB inh 81.4 | 697 NFkB conf 77.2
S=C(c1c[nH]c2ccccc12)N1CCCC1	none
COc1ccccc1NC(=O)N1CCN(c2ccc3nnc(-c4ccc(F)cc4)n3n2)CC1	697 NFkB inh 35.1 | 697 NFkB conf inactive
CCOc1ccc(-c2cc(CCCC(=O)NCc3ccco3)no2)cc1	697 NFkB inh 57.3 | 697 NFkB conf 46.0
CC(C)(C)CC(=O)N1CCN(c2ccc(S(=O)(=O)N3CCOCC3)cc2[N+](=O)[O-])CC1	none
CC(C)(C)C(=O)NC(=S)NNC(=O)c1ccncc1	none
CC(C)(C)c1ccc(-c2noc(CCC(=O)N3CCOCC3)n2)cc1	697 NFkB inh 51.7 | 697 NFkB conf 36.7
Cc1ccc(-c2csc3ncnc(Nc4ccc(C(=O)O)cc4)c23)cc1	697 NFkB inh 36.2 | 697 NFkB conf inactive
CC(=O)c1cc(F)ccc1OCC(=O)N1CCN(c2ccc(F)cc2)CC1	697 NFkB inh 36.1 | 697 NFkB conf inactive
COc1ccc(/C=N/Nc2ncc(-c3ccccc3)cn2)c(OC)c1	none
CS(=O)(=O)N(Cc1nc(-c2ccc(F)cc2)no1)c1ccccc1Cl	none
O=C(Nc1nc2ccccc2s1)c1ccc(OCC2CCCO2)cc1 (centres undefined)	none | 697 NFkB conf inactive
Cn1cccc1/C=N/n1c(-c2ccc(Cl)cc2)n[nH]c1=S	none
COc1ccc(/C=C2\SC(=S)N(CCCC(=O)NNC(=O)c3ccccc3O)C2=O)cc1	697 NFkB inh 73.5 | 697 NFkB conf 68.5
COc1cc2c3c(c1)c(N=NC(N)=S)c(O)n3C(C)(C)C=C2C	697 NFkB inh 41.8 | 697 NFkB conf 41.7
CNC(=O)c1ccc(C)c(NC(=O)C2=C(C)OCCS2)c1	none
Nc1ccn([C@@H]2O[C@H](CNCc3ccc(C#CCCO)cc3)[C@@H](O)[C@H]2O)c(=O)n1	none (no result: 697 NFkB inh, UPR XBP1 act, Jurkat NFkB inh, CHOP UPR activ)
Cc1ccc(C(=O)NC(=S)Nc2ccccc2N2CCOCC2)cc1C	none
CC(C)(C)c1ccc(-c2noc(CCC(=O)Nc3cccnc3)n2)cc1	697 NFkB inh 90.8 | 697 NFkB conf 91.3
COc1cc(NC(=O)c2cc3c(C)nc4ccccc4c3o2)cc(OC)c1OC	697 NFkB inh 37.1 | 697 NFkB conf 44.0
S=C(Nc1ccc(Cl)cc1)NN1CCOCC1	none
O=C(Nc1ccn(CC(=O)N2CCN(c3ccccn3)CC2)c(=O)n1)OCc1ccccc1	none
CCN1C[C@@H]2[C@@H]3C(=O)N(Cc4ccccc4)C(=O)[C@@H]3[C@](CC)(C1=O)N2C(=O)c1ccccc1	none (no result: 697 NFkB inh, UPR XBP1 act, Jurkat NFkB inh, CHOP UPR activ)
O=C(OCc1cn([C@H]2CN(C(=O)C3CCCCC3)[C@@H](c3ccc(Cl)cc3)C[C@@H]2O)nn1)c1ccccc1	none (no result: 697 NFkB inh, UPR XBP1 act, Jurkat NFkB inh, CHOP UPR activ)
O=C(COC(=O)C1CCN(S(=O)(=O)c2ccc3c(c2)OCCO3)CC1)NC1CCCCC1	697 NFkB inh 35.6 | 697 NFkB conf inactive
CN(C)CCCNC(=O)c1ccc(-c2cc(O)c3ncccc3c2)cc1	none
COc1cc(OC)cc(-c2nnc(Nc3nc4c(F)cccc4s3)o2)c1	697 NFkB inh 39.1 | 697 NFkB conf inactive
COc1ccc(CCNC(=O)c2cc(-c3cccs3)on2)cc1OC	none
NS(=O)(=O)c1cccc(NC(=O)COC(=O)CCC2CCCC2)c1	none
COc1ccc(OC)c(NC(=O)CCN2CCN(CCO)CC2)c1	none
Cc1cccc(C)c1NC(=O)NCc1ccco1	none
O=C(COC(=O)c1ccccc1C(=O)N1CCN(c2ccccc2)CC1)Nc1ccccc1	none
CCOc1ccc(-c2nnc(SCC(=O)Nc3cc(C)on3)o2)cc1	none | 697 NFkB conf 41.2
COc1ccc(Sc2nc(-c3ccccn3)ncc2OC)cc1	none
O=C(NCc1ccccc1)C1=C[C@H](C2CCCCC2)C[C@H](OCc2ccc(CO)cc2)O1	none | 697 NFkB conf inactive
N#CCSc1n[nH]c2nc3c(c(=O)n12)C1(CCCC1)Cc1ccccc1-3	697 NFkB inh 37.0 | 697 NFkB conf inactive
Cc1ccc2c(c1)cc(C(=O)NCc1ccccc1)n2C	none | 697 NFkB conf inactive
O=C(c1ccc2n[nH]nc2c1)N1CCN(c2ccc(C(F)(F)F)cn2)CC1	none

Screening data (PubChem)
